According to ChEMBL document CHEMBL1134346, “Labeling and evaluation of N-[11C]methylated quinoline-2-carboxamides as potential radioligands for visualization of peripheral benzodiazepine receptors” (J Med Chem, 2001):

Columns and labels:
Rattus norvegicus [1] = organism: Rattus norvegicus; assay: Tissue (pituitary) distribution in Albino male CD rats after 90 minutes expressed as percent of injected dose per gram of organ.; type: ADME, organism-based, Pituitary gland; settings: in vivo, 1.5 h
Method in brief: (§1)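 Male albino CD rats (225-250 g) received the 11C-labelled radioligand in saline by tail-vein injection. Three rats per time point were decapitated under light ether anaesthesia at 5, 15, 30, 60 or 90 min. Blood was collected heparinized and plasma separated by centrifugation. The pituitary was dissected from the brain. Lung, liver (three-lobe pieces) and right deltoid muscle were sampled, washed in cold saline, gamma-counted and weighed. Results are %I.D./g.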

Rattus norvegicus [2] = organism: Rattus norvegicus; assay: Tissue (pituitary) distribution in Albino male CD rats after 5 minutes expressed as percent of injected dose per gram of organ.; type: ADME, organism-based, Pituitary gland; settings: in vivo; method in brief: as §1
Rattus norvegicus [3] = organism: Rattus norvegicus; assay: Tissue (muscle) distribution in Albino male CD rats after 5 minutes expressed as percent of injected dose per gram of organ.; type: ADME, organism-based; settings: in vivo; method in brief: as §1
Rattus norvegicus [4] = organism: Rattus norvegicus; assay: Tissue (lung) concentration of radioactivity at 30 min post-injection into Albino male CD rats with vehicle.; type: ADME, organism-based; settings: in vivo, 0.5 h
Method in brief: (§2)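 Blocking study in male albino CD rats, five per group. Immediately before the 11C radioligand (in saline, i.v. tail vein), rats received 30 µL tail-vein PK 11195 (5 mg/kg; 1.4-1.6 mg) in DMSO:EtOH 1:1, or vehicle. Rats were decapitated at 30 min. Tissues were dissected, washed, gamma-counted and weighed as in the biodistribution study. Results are %I.D./g.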

Rattus norvegicus [5] = organism: Rattus norvegicus; assay: Tissue (adrenal gland) distribution in Albino male CD rats after 90 minutes expressed as percent of injected dose per gram of organ.; type: ADME, organism-based; settings: in vivo, 1.5 h
Method in brief: (§3)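 Radioligand given in saline into tail vein of male albino CD rats (225-250 g); 100-200 µCi per animal, 1-2 Ci/µmol at injection depending on radioligand. Three rats per time point were decapitated under light ether anaesthesia. Blood, plasma, brain regions and washed organs were weighed and gamma-counted. Uptake is %I.D./g tissue, mean ± SD.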

Rattus norvegicus [6] = organism: Rattus norvegicus; assay: Tissue (heart) distribution in Albino male CD rats after 15 minutes expressed as percent of injected dose per gram of organ.; type: ADME, organism-based; settings: in vivo, 0.25 h; method in brief: as §3
Rattus norvegicus [7] = organism: Rattus norvegicus; assay: Tissue (blood) distribution in Albino male CD rats after 60 minutes expressed as percent of injected dose per gram of organ.; type: ADME, organism-based; settings: in vivo, 1 h; method in brief: as §3
Rattus norvegicus [8] = organism: Rattus norvegicus; assay: Tissue (cortex) distribution in Albino male CD rats after 60 minutes expressed as percent of injected dose per gram of organ.; type: ADME, organism-based; settings: in vivo, 1 h; method in brief: as §3
Rattus norvegicus [9] = organism: Rattus norvegicus; assay: Tissue (adrenal gland) distribution in Albino male CD rats after 60 minutes expressed as percent of injected dose per gram of organ.; type: ADME, organism-based; settings: in vivo, 1 h; method in brief: as §3
Rattus norvegicus [10] = organism: Rattus norvegicus; assay: Tissue (testicle) distribution in Albino male CD rats after 5 minutes expressed as percent of injected dose per gram of organ.; type: ADME, organism-based; settings: in vivo; method in brief: as §1
Rattus norvegicus [11] = organism: Rattus norvegicus; assay: Tissue (cerebellum) distribution in Albino male CD rats after 60 minutes expressed as percent of injected dose per gram of organ.; type: ADME, organism-based; settings: in vivo, 1 h; method in brief: as §3
Rattus norvegicus [12] = organism: Rattus norvegicus; assay: Tissue (plasma) distribution in Albino male CD rats after 60 minutes expressed as percent of injected dose per gram of organ.; type: ADME, organism-based; settings: in vivo, 1 h; method in brief: as §1
[13] = target: Translocator protein (Rattus norvegicus) (UniProt P16257); assay: Tissue (lung) concentration of radioactivity at 30 min post-injection into Albino male CD rats after pretreatment with cold PK 11195.; type: functional; method in brief: as §2
Rattus norvegicus [14] = organism: Rattus norvegicus; assay: Tissue (liver) concentration of radioactivity at 30 min post-injection into Albino male CD rats with vehicle.; type: ADME, organism-based; settings: in vivo, 0.5 h
Method in brief: (§4)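 Separate groups of five rats received tail-vein PK 11195 (1.4-1.6 mg; 5 mg/kg) in 30 µL DMSO:EtOH 1:1, or vehicle alone, immediately before iv radioligand (90-170 µCi in saline, 0.9-1 Ci/µmol). Rats were decapitated at 30 min and tissues gamma-counted; values are %I.D./g.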

[15] = target: Translocator protein (Rattus norvegicus) (UniProt P16257); assay: Tissue (heart) concentration of radioactivity at 30 min post-injection into Albino male CD rats after pretreatment with cold PK 11195.; type: functional; method in brief: as §4
[16] = target: Translocator protein (Rattus norvegicus) (UniProt P16257); assay: Tissue (spleen) concentration of radioactivity at 30 min post-injection into Albino male CD rats after pretreatment with cold PK 11195.; type: functional, tissue-based; method in brief: as §2
Rattus norvegicus [17] = organism: Rattus norvegicus; assay: Tissue (cerebellum) distribution in Albino male CD rats after 90 minutes expressed as percent of injected dose per gram of organ.; type: ADME, organism-based; settings: in vivo, 1.5 h; method in brief: as §3
Rattus norvegicus [18] = organism: Rattus norvegicus; assay: Tissue (intestine) distribution in Albino male CD rats after 60 minutes expressed as percent of injected dose per gram of organ.; type: ADME, organism-based; settings: in vivo, 1 h; method in brief: as §3
Rattus norvegicus [19] = organism: Rattus norvegicus; assay: Tissue (muscle) concentration of radioactivity at 30 min post-injection into Albino male CD rats with vehicle.; type: ADME, organism-based; settings: in vivo, 0.5 h; method in brief: as §2
[20] = target: Translocator protein (Rattus norvegicus) (UniProt P16257); assay: Tissue (muscle) concentration of radioactivity at 30 min post-injection into Albino male CD rats after pretreatment with cold PK 11195.; type: functional; method in brief: as §2
[21] = target: Translocator protein (Rattus norvegicus) (UniProt P16257); assay: Tissue (adrenal gland) concentration of radioactivity at 30 min post-injection into Albino male CD rats after pretreatment with cold PK 11195.; type: functional, tissue-based; method in brief: as §4
Rattus norvegicus [22] = organism: Rattus norvegicus; assay: Tissue (blood) distribution in Albino male CD rats after 15 minutes expressed as percent of injected dose per gram of organ.; type: ADME, organism-based; settings: in vivo, 0.25 h; method in brief: as §3
Rattus norvegicus [23] = organism: Rattus norvegicus; assay: Tissue (kidney) distribution in Albino male CD rats after 30 minutes expressed as percent of injected dose per gram of organ.; type: ADME, organism-based; settings: in vivo, 0.5 h; method in brief: as §3
Rattus norvegicus [24] = organism: Rattus norvegicus; assay: Tissue (pituitary) distribution in Albino male CD rats after 15 minutes expressed as percent of injected dose per gram of organ.; type: ADME, organism-based, Pituitary gland; settings: in vivo, 0.25 h; method in brief: as §1
Rattus norvegicus [25] = organism: Rattus norvegicus; assay: Tissue (spleen) distribution in Albino male CD rats after 30 minutes expressed as percent of injected dose per gram of organ.; type: ADME, organism-based; settings: in vivo, 0.5 h; method in brief: as §1
Rattus norvegicus [26] = organism: Rattus norvegicus; assay: Tissue (testicle) distribution in Albino male CD rats after 90 minutes expressed as percent of injected dose per gram of organ.; type: ADME, organism-based; settings: in vivo, 1.5 h
Rattus norvegicus [27] = organism: Rattus norvegicus; assay: Tissue (liver) distribution in Albino male CD rats after 15 minutes expressed as percent of injected dose per gram of organ.; type: ADME, organism-based; settings: in vivo, 0.25 h; method in brief: as §3
Rattus norvegicus [28] = organism: Rattus norvegicus; assay: Tissue (liver) distribution in Albino male CD rats after 60 minutes expressed as percent of injected dose per gram of organ.; type: ADME, organism-based; settings: in vivo, 1 h; method in brief: as §1
Rattus norvegicus [29] = organism: Rattus norvegicus; assay: Tissue (cerebellum) distribution in Albino male CD rats after 30 minutes expressed as percent of injected dose per gram of organ.; type: ADME, organism-based; settings: in vivo, 0.5 h; method in brief: as §3
Rattus norvegicus [30] = organism: Rattus norvegicus; assay: Tissue (liver) distribution in Albino male CD rats after 30 minutes expressed as percent of injected dose per gram of organ.; type: ADME, organism-based; settings: in vivo, 0.5 h; method in brief: as §1
Rattus norvegicus [31] = organism: Rattus norvegicus; assay: Tissue (adrenal gland) distribution in Albino male CD rats after 5 minutes expressed as percent of injected dose per gram of organ.; type: ADME, organism-based; settings: in vivo; method in brief: as §3
Rattus norvegicus [32] = organism: Rattus norvegicus; assay: Tissue (plasma) distribution in Albino male CD rats after 90 minutes expressed as percent of injected dose per gram of organ.; type: ADME, organism-based; settings: in vivo, 1.5 h; method in brief: as §1
Rattus norvegicus [33] = organism: Rattus norvegicus; assay: Tissue (spleen) distribution in Albino male CD rats after 15 minutes expressed as percent of injected dose per gram of organ.; type: ADME, organism-based; settings: in vivo, 0.25 h
Rattus norvegicus [34] = organism: Rattus norvegicus; assay: Tissue (blood) distribution in Albino male CD rats after 30 minutes expressed as percent of injected dose per gram of organ.; type: ADME, organism-based; settings: in vivo, 0.5 h; method in brief: as §3
Rattus norvegicus [35] = organism: Rattus norvegicus; assay: Tissue (intestine) distribution in Albino male CD rats after 90 minutes expressed as percent of injected dose per gram of organ.; type: ADME, organism-based; settings: in vivo, 1.5 h; method in brief: as §3
Rattus norvegicus [36] = organism: Rattus norvegicus; assay: Tissue (testicle) distribution in Albino male CD rats after 60 minutes expressed as percent of injected dose per gram of organ.; type: ADME, organism-based; settings: in vivo, 1 h; method in brief: as §1
Rattus norvegicus [37] = organism: Rattus norvegicus; assay: Tissue (lung) distribution in Albino male CD rats after 30 minutes expressed as percent of injected dose per gram of organ.; type: ADME, organism-based; settings: in vivo, 0.5 h; method in brief: as §1
Rattus norvegicus [38] = organism: Rattus norvegicus; assay: Tissue (cortex) distribution in Albino male CD rats after 90 minutes expressed as percent of injected dose per gram of organ.; type: ADME, organism-based; settings: in vivo, 1.5 h; method in brief: as §3
Rattus norvegicus [39] = organism: Rattus norvegicus; assay: Tissue (heart) distribution in Albino male CD rats after 30 minutes expressed as percent of injected dose per gram of organ.; type: ADME, organism-based; settings: in vivo, 0.5 h; method in brief: as §3
[40] = target: Translocator protein (Rattus norvegicus) (UniProt P16257); assay: Tissue (pituitary) concentration of radioactivity at 30 min post-injection into Albino male CD rats after pretreatment with cold PK 11195.; type: functional, tissue-based; settings: Pituitary gland; method in brief: as §2

Translocator protein (Rattus norvegicus), sequence (P16257 whole entry, looked up): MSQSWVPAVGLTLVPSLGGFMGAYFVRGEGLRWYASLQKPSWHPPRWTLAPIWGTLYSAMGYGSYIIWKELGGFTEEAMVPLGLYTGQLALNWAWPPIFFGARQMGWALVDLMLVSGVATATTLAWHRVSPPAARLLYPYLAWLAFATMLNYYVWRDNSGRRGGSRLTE

CCC(C)N(C)C(=O)c1nc2ccccc2c(-c2ccccc2)c1C (stereo not given)
I.D./g (Rattus norvegicus [1]): 0.2%
I.D./g (Rattus norvegicus [2]): 0.22%
I.D./g (Rattus norvegicus [3]): 0.11%
I.D./g (Rattus norvegicus [4]): 0.91%
I.D./g (Rattus norvegicus [5]): 1.8%
I.D./g (Rattus norvegicus [6]): 0.8%
I.D./g (Rattus norvegicus [7]): 0.03%
I.D./g (Rattus norvegicus [8]): 0.04%
I.D./g (Rattus norvegicus [9]): 2.27%
I.D./g (Rattus norvegicus [10]): 0.06%
I.D./g (Rattus norvegicus [11]): 0.05%
I.D./g (Rattus norvegicus [12]): 0.03%
I.D./g [13]: < 0.14%
I.D./g (Rattus norvegicus [14]): 0.3%
I.D./g [15]: < 0.13%
I.D./g [16]: < 0.11%
I.D./g (Rattus norvegicus [17]): 0.04%
I.D./g (Rattus norvegicus [18]): 0.4%
I.D./g (Rattus norvegicus [19]): 0.09%
I.D./g [20]: > 0.07%
I.D./g [21]: > 0.94%
I.D./g (Rattus norvegicus [22]): 0.08%
I.D./g (Rattus norvegicus [23]): 0.77%
I.D./g (Rattus norvegicus [24]): 0.2%
I.D./g (Rattus norvegicus [25]): 1.25%
I.D./g (Rattus norvegicus [26]): 0.08%
I.D./g (Rattus norvegicus [27]): 0.5%
I.D./g (Rattus norvegicus [28]): 0.32%
I.D./g (Rattus norvegicus [29]): 0.09%
I.D./g (Rattus norvegicus [30]): 0.55%
I.D./g (Rattus norvegicus [31]): 1.32%
I.D./g (Rattus norvegicus [32]): 0.02%
I.D./g (Rattus norvegicus [33]): 0.92%
I.D./g (Rattus norvegicus [34]): 0.06%
I.D./g (Rattus norvegicus [35]): 0.37%
I.D./g (Rattus norvegicus [36]): 0.09%
I.D./g (Rattus norvegicus [37]): 2.34%
I.D./g (Rattus norvegicus [38]): 0.03%
I.D./g (Rattus norvegicus [39]): 1.21%
I.D./g [40]: < 0.07%
